{"data": "Assay results pooled from the literature", "target": "MAP kinase-activated protein kinase 3 (MAPKAPK3, Homo sapiens, UniProt Q16644)", "note": "Each line is one published result; the experiments were not run side by side."}
{"Structure (SMILES)": "CCOc1cc(-c2nncn2C)ccc1Nc1ncc2cc(C)nc(NCC(C)(C)C)c2n1", "effect on": "enzyme activity", "mode": "inhibitor", "method": "FRET", "concentration": "1 µM", "quantity": "inhibition", "value": "< 15%"}
{"Structure (SMILES)": "CCN(CC)CCNC(=O)c1c(C)[nH]c(/C=C2\\C(=O)Nc3ccc(F)cc32)c1C", "effect on": "enzyme activity", "mode": "inhibitor", "concentration": "10 µM", "quantity": "inhibition", "value": "6%"}
{"Structure (SMILES)": "CN1CC(Oc2cnc(C#N)cc2-c2ccn3nc(NC(=O)C4CC4)cc3c2)C1", "effect on": "enzyme activity", "mode": "inhibitor", "concentration": "1 µM", "quantity": "inhibition", "value": "-1%"}
{"Structure (SMILES)": "COc1cc2ncnc(Nc3ccc(Oc4ccccc4)cc3C)c2cc1OC", "effect on": "enzyme activity", "mode": "inhibitor", "concentration": "1 µM", "quantity": "inhibition", "value": "0%"}
{"Structure (SMILES)": "Cc1ccc(Nc2nccc(N(C)c3ccc4c(C)n(C)nc4c3)n2)cc1S(N)(=O)=O", "effect on": "enzyme activity", "mode": "inhibitor", "concentration": "0.3 µM", "quantity": "inhibition", "value": "-8%"}
{"Structure (SMILES)": "O=C1Nc2ccc(Cl)cc2C1=Cc1cc(Cl)c(O)c(Cl)c1", "effect on": "cell-free assay", "concentration": "0.5 µM", "quantity": "remaining signal", "value": "88.4%"}
{"Structure (SMILES)": "Cc1cc(NC(=O)c2cccc3cc(-c4cccc5[nH]nc(N)c45)ccc23)ccc1F", "effect on": "enzyme activity", "mode": "inhibitor", "concentration": "0.1 µM", "quantity": "activity vs control", "value": "96%"}
{"Structure (SMILES)": "FC(F)(F)Oc1cccc(-c2cnc3ccc(-c4ccncc4)nn23)c1", "effect on": "enzyme activity", "mode": "inhibitor", "method": "radiometric", "concentration": "1 µM", "quantity": "activity vs control", "value": "107%"}
{"Structure (SMILES)": "Cc1cnc(NC2CCOCC2)nc1-n1cnc(C(=O)NC(CN)c2cc(F)cc(Cl)c2)c1 (stereo not shown)", "effect on": "enzyme activity", "mode": "inhibitor", "method": "radiometric", "concentration": "1 µM", "quantity": "remaining activity", "value": "110%"}
{"Structure (SMILES)": "CNC(=O)c1cc(Oc2ccc(NC(=O)Nc3ccc(Cl)c(C(F)(F)F)c3)cc2)ccn1", "effect on": "enzyme activity", "mode": "inhibitor", "concentration": "0.3 µM", "quantity": "inhibition", "value": "-3%"}
{"Structure (SMILES)": "COc1cc(Nc2cnc(C#N)c(O[C@H](C)CN(C)C)n2)ncc1-c1cnn(C)c1", "effect on": "enzyme activity", "mode": "inhibitor", "method": "radiometric", "concentration": "10 µM", "quantity": "remaining activity", "value": "80%"}
{"Structure (SMILES)": "O=C1NC(=O)c2cc(Nc3ccc(F)cc3)c(Nc3ccc(F)cc3)cc21", "effect on": "cell-free assay", "concentration": "0.5 µM", "quantity": "remaining signal", "value": "95.9%"}
{"Structure (SMILES)": "CNc1cccc2cc(C(=O)Nc3ccc(C(=O)O)cc3)c(=O)[nH]c12", "effect on": "enzyme activity", "mode": "inhibitor", "concentration": "10 µM", "quantity": "inhibition", "value": "-3.2%"}
{"Structure (SMILES)": "CC(C)(C)c1nc(-c2cccc(NS(=O)(=O)c3c(F)cccc3F)c2F)c(-c2ccnc(N)n2)s1", "effect on": "enzyme activity", "mode": "inhibitor", "method": "radiometric", "concentration": "1 µM", "quantity": "remaining activity", "value": "92%"}
{"Structure (SMILES)": "CCCCNc1ncc2c(-c3ccc(F)cc3)nn(C[C@H]3CC[C@H](N)CC3)c2n1", "effect on": "target engagement in cells", "mode": "inhibitor", "method": "chemoproteomics", "concentration": "20 mM", "quantity": "inhibition", "value": "6.1%"}
{"Structure (SMILES)": "FC(F)c1nc2ccccc2n1-c1nc(N2CCOCC2)nc(N2CCOCC2)n1", "effect on": "enzyme activity", "mode": "inhibitor", "concentration": "10 µM", "quantity": "remaining activity", "value": "97%"}
{"Structure (SMILES)": "CC/C(=N\\NC(=O)NCc1cccc(O)c1)c1ccc(O)c(C)c1O", "effect on": "enzyme activity", "mode": "inhibitor", "concentration": "0.1 µM", "quantity": "inhibition", "value": "-6%"}
{"Structure (SMILES)": "O=C(Nc1cnn(-c2csc(C(=O)NC3COC3)c2)c1)Nc1ccccc1Cl", "effect on": "enzyme activity", "mode": "inhibitor", "concentration": "5 µM", "quantity": "remaining activity", "value": "83.5%"}
{"Structure (SMILES)": "Cc1ccc(NC(=O)c2ccc(C)c(C(F)(F)F)c2)cc1C#Cc1nn(C2CCC(O)CC2)c2ncnc(N)c12 (stereo not shown)", "effect on": "cell-free assay", "concentration": "10 µM", "quantity": "remaining signal", "value": "96%"}
